Measured values from paper PMC12466149 (eBioMedicine, 2025).
Entries after “also recorded” stand apart in the source; their conditions may differ.

What was measured:
MC65 Tet-On cells [1] = assay: Real-time respirometry; format: cell-based, human
[2] = test system: mitochondrial complex I (mtCI); assay: mtCI activity in isolated brain mitochondria; format: biochemical, mouse; settings: 1 μM rotenone
Procedure, shortened: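 Mouse brain mitochondria isolated by differential centrifugation (5900×g 4 min, then 12,000×g 10 min, 4 °C) in mannitol/sucrose/HEPES-Tris/EGTA medium, pH 7.4, with BSA and 0.02% digitonin. Complex I activity measured spectrophotometrically at 25 °C as oxidation of 0.15 mM NADH at 340 nm. Buffer: sucrose/Tris-HCl pH 7.5/KCl with 10 μM cytochrome c, 40 μg/ml alamethicin and 1 mM MgCl2.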

MC65 Tet-On cells [3] = assay: Cytotoxicity in MC65 Tet-On cells; format: cell-based, human; settings: 32 nM rotenone
Procedure, shortened: (§1)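 MC65 human neuroblastoma cells in high-glucose DMEM with 10% FBS, 1 mM pyruvate and nonessential amino acids, 5% CO2, 37 °C. Tet-Off (Aβ expressed) cells got test compound at 2 nM–5 μM, optionally after 30 min pretreatment with 32 nM rotenone. Tet-On cells got vehicle or 32 nM rotenone. Viability at 3 days by MTT: 0.25 mg/ml, 4 h at 37 °C, solubilised in HCl/isopropanol, read at 570 nm. Tet-On vehicle set as 100%.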

SH-SY5Y APPSWE cells = assay: Mitochondrial stress test; format: cell-based, human; settings: rotenone 256 nM
Procedure, shortened: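 For SH-SY5Y cells stably expressing APPSWE, cells were held 1 h at 37 °C without CO2 in XF DMEM pH 7.4 (1 mM pyruvate, 2 mM glutamine, 10 mM glucose). OCR was recorded basally, then after oligomycin A and FCCP (each titrated over 0.5–3 μM) and 0.5 μM rotenone plus 0.5 μM antimycin A. Hoechst (5 μM final) was used for cell-count normalisation. SRC = maximal minus basal OCR.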

[4] = test system: MC65 Tet-Off cells (Aβ expressed); assay: Protection against Aβ toxicity in MC65 Tet-Off cells; format: cell-based, human; settings: any concentration of rotenone; data not shown
Procedure, shortened: as §1

C=C(C)[C@H]1Cc2c(ccc3c2O[C@@H]2COc4cc(OC)c(OC)cc4[C@@H]2C3=O)O1 [rotenone]
Reduction of OCR (MC65 Tet-On cells [1]; 32 nM rotenone, within 30 min): 50%
Effect on respiration (MC65 Tet-On cells [1]; kinetic injection): immediately blocked respiration
mtCI inhibition (in words) [2]: complete inhibition; also recorded: completely inhibits
Cytotoxicity (MC65 Tet-On cells [3]): show no toxicity; also recorded: did not induce cell death
Spare respiratory capacity (SRC) (SH-SY5Y APPSWE cells): did not improve SRC
Protection against Aβ toxicity [4]: did not protect
